Sampled rows, rich in hits. Any-hit rate of the full collection: about 2.4%.
Calb FLC: affects C. albicans growth with fluconazole; 300,000 compounds, 0.57% hits; growth inhibition, % (concentration not given with the values); AID 1979; C. albicans CaCi-2 (fluconazole-resistant clinical isolate) + fluconazole, Alamar Blue growth, 48 h;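 active = growth inhibition above about 58% in most replicates, limit read from the data, passing the limit was not always enough; inconclusive = exactly half the replicates above a set limit; inactive = most replicates below a set limit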;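 also: all wells also contain fluconazole at 8 µg/ml as a sub-toxic cotreatment; 0% = median of DMSO wells and 100% = median of geldanamycin control wells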
Ins promoter up: MIN6 insulin promoter up-regulation; 190,000 compounds, 0.3% hits; MIN6 insulin promoter-GFP reporter, high-content imaging; hits give high values; z-score at 5 µM;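 active = z-score above 3 at 5 µM with at least 500 cells counted in the well; inconclusive = wells under 500 cells, flagged as cytotoxic or low count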
SR-BI DiI-HDL act: SR-BI HDL lipid transfer activation; CHO ldlA[mSR-BI] cells, DiI-HDL uptake fluorescence, 3 h; 100 = double the neutral-control signal; activation, % at 12.5 µM; 320,000 compounds, 0.096% hits; AID 504775;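 active = mean replicate activation of at least 60% and every replicate at or above 60%; inconclusive = mean or all-replicate condition met, but not both; inactive = mean below 60% and not all replicates reaching 60%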;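 also: 0% = median plate neutral-control signal and 100% = twice that signal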
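Test system: SR-BI-overexpressing, LDLR-lacking CHO cells; Medium: Ham's F12 with 0.5% BSA, HEPES 25 mM, pH 7.4; Schedule: 3 h, 37 °C; Technique: bottom-read fluorescence, 550/595 nm.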
beta cell repl: induces beta-cell replication in MIN6 cells; MIN6 cells proliferation, ATPlite luminescence, 48 h; cells starved in 0.2% serum; 100% = growth in 10% serum; proliferation, % at 10 µM; AID 2380; 330,000 compounds, 0.29% hits;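 active = compounds whose signal lies at least 3.5 SD above the mean of all wells on their plate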;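 also: 0% = DMSO-treated cells in low-serum medium and 100% = 10% serum control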
HTR2A ag: activates the mouse 5-HT2A serotonin receptor | P35363 | CHO-K1 mHTR2A beta-arrestin complementation, luminescence; percent of 30 µM serotonin response | activation, % at 7.6 µM | 360,000 compounds, 0.66% hits;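 active = activation above a run cutoff, the mean activation of all tested compounds plus 3 SD, cut at about 14% in these data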;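 also: 0% = plate median of compound wells and 100% = 30 µM serotonin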
SR-BI DiI inh: blocks mouse SR-BI lipid uptake from DiI-HDL. inhibition, % at 12.5 µM. Q61009. ldlA[mSR-BI] CHO cells, DiI-HDL uptake fluorescence, 3 h. 320,000 compounds, 0.96% hits;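 active = mean replicate inhibition of at least 70% and a set share of replicates each scoring 70 or more; inconclusive = meets just one of the two criteria; inactive = fails both criteria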;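 also: 0% = median of neutral control wells and 100% = median of positive control wells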
Target sequence (Q61009 whole entry, looked up): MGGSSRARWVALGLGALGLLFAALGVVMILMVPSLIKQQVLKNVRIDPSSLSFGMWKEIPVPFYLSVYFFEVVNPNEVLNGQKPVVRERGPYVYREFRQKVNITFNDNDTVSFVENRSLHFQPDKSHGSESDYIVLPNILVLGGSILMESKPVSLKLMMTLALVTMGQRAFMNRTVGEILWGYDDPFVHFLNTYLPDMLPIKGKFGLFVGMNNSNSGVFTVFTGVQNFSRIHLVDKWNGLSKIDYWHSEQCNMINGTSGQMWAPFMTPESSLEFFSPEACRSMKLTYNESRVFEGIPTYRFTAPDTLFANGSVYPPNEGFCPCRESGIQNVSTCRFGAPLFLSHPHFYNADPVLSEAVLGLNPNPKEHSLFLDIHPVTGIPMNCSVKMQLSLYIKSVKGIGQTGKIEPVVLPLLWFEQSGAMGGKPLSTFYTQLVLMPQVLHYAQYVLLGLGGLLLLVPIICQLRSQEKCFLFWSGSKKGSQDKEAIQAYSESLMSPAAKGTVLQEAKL
DiI quench: DiI fluorescence quenching in cell-free counter-screen | shares compounds with SR-BI DiI inh | cell-free DiI-HDL fluorescence quenching, 30 min | AC50, µM (highest dose often 35 µM), for the others: top-dose activity change, negative = quenching | 470 compounds, 20% hits | AID 540326;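 active = quenching, a falling signal, with AC50 below a set limit tied to the top valid dose, actives reach about 32 µM in these data; inconclusive = no clear call, values can overlap the other calls; inactive = rising signal, and the rest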
Starred values were filed as active, the others as inactive; ? = inconclusive; · = not tested or not shown.

SMILES | Calb FLC | Ins promoter up | SR-BI DiI-HDL act | beta cell repl | HTR2A ag | SR-BI DiI inh | DiI quench
CN(CC(=O)Nc1ccc(Cl)c(Cl)c1)C(=O)c1cccc2cccnc12 | · | · | -22.0 | 1.2 | -1.2 | 22.0 | ·
Cc1ccc(C(C(=O)NC(C)(C)C)N(Cc2cccs2)C(=O)c2ccc3c(c2)OCCO3)cc1 (stereo not given) | -13.2 | -0.11 | 11.7 | 2.5 | 1.4 | -11.7 | 2.5%
C[C@@H]1CN([C@@H](C)CO)S(=O)(=O)c2ccc(Br)cc2O[C@@H]1CN(C)C(=O)C1CC1 | · | · | · | · | -0.2 | · | ·
COc1ccccc1CNC(=O)C1CCC(CNC(=O)[C@@H]2Cc3ccccc3CN2)CC1 (stereo not given in full) | 10.3 | · | -77.0 | 1.9 | -1.6 | 77.0* | -4.6%
Cc1ccc2[nH]c(C(=O)N3CCN(C(c4ccccc4)c4ccccc4)CC3)cc2c1 | 20.8 | · | -1.4 | -4.8 | -1.0 | 1.4 | ·
CC(=O)Nc1cc(-c2ccccc2CN(C)C)cn2c(-c3ccc(F)c(Cl)c3)cnc12 | · | · | · | · | 5.5 | · | ·
COc1ccc(OCCSc2nnc(-c3cccnc3)n2N)cc1 | 4.5 | -0.54 | -106.0 | 3.2 | 3.5 | 106.0* | -0.9%
Cc1ccc(S(=O)(=O)C[C@@H]2OC[C@H](C(C)C)N2S(=O)(=O)c2ccc(C)cc2)cc1 | · | · | · | · | 2.8 | · | ·
CCCC(=O)N1CCc2cc(-c3nc(N)sc3C)ccc21 | 0.1 | -0.18 | -74.6 | -0.2 | -3.6 | 74.6* | -8.7%
CC(=O)Oc1ccc(C(=O)Nc2cc(NC(=O)c3ccc(OC(C)=O)cc3)cc(C(=O)NC(C)(C)C)c2)cc1 | -11.9 | -0.28 | -22.1 | -6.3 | -4.1 | 22.1 | 6.3%
COc1ccccc1CNC(=O)C1CCN(C(=O)c2sccc2-n2cccc2)CC1 | -6.3 | · | -70.9 | -0.4 | 0.2 | ? | -1.7%
COc1ccccc1C(=O)N/C(=C\c1cn(S(=O)(=O)N(C)C)c2ccccc12)C(=O)N1CCOCC1 | 6.9 | · | -32.0 | 2.2 | 4.4 | 32.0 | ·
Cc1cc(C)cc(N(CCC#N)C(=O)COC(=O)CCc2c[nH]c3ccccc23)c1 | · | · | -73.8 | -0.1 | -7.3 | ? | -13.2%
OC1CCN(c2cc(-c3ccccc3)nc3cc(-c4ccc(F)cc4)nn23)CC1 | 15.4 | -0.8 | -71.6 | -5.0 | 0.1 | 71.6* | 6.4%
CNc1nc(-c2ccc3c(c2)CCN3C(=O)c2ccccc2F)c(C)s1 | 27.3 | · | -57.2 | -1.8 | 5.4 | 57.2 | -3.7%
CN(C(=O)COn1nnc2ccc(S(=O)(=O)N3CCOCC3)cc21)c1ccccc1 | 7.3 | · | -7.9 | 0.5 | -5.7 | 7.9 | -3.4%
O=C(NC1CCCC1)C(c1c[nH]c2ccccc12)N(C(=O)Cn1nnc(-c2ccc(Cl)cc2)n1)c1ccccc1 (stereo not given) | 21.7 | · | 6.3 | -5.0 | -2.5 | -6.3 | -1.0%
COc1ccc(C)cc1N(CC(=O)NC1CCCC1)C(=O)Cn1nnc(-c2ccc(C)o2)n1 | -2.9 | · | -76.5 | 0.0 | 7.9 | 76.5* | -1.8%
CCOC(=O)N1CCN(C(c2cc3ccccc3o2)c2nnnn2C(C)(C)C)CC1 (stereo not given) | · | · | · | · | -1.1 | · | ·
O=C(NCCc1ccccc1)C1CCN(C(=O)c2sccc2-n2cccc2)CC1 | 19.2 | 1.82 | -80.7 | -1.8 | -2.8 | 80.7* | -6.1%
COc1cc([N+](=O)[O-])ccc1NC(=O)NCC1CCN(Cc2ccc(Cl)cc2)CC1 | -12.6 | · | -82.8 | -6.3 | -9.8 | 82.8* | -4.8%
Cc1cc(C)n2nc(SCC(=O)Nc3ccccc3)nc2n1 | -8.3 | · | 25.5 | -1.9 | -5.5 | -25.5 | ·
CCOc1ccc(C(=O)Nc2ccc(S(=O)(=O)N3C[C@@H]4C[C@@H](C3)c3cccc(=O)n3C4)cc2)cc1 | · | · | -74.9 | 1.7 | -1.1 | 74.9* | -1.3%
CCNC(=O)/C(C#N)=C/c1c(N2CCN(c3ccccc3)CC2)nc2c(C)cccn2c1=O | 18.1 | · | 9.5 | 2.8 | -4.3 | -9.5 | ·
Cc1cccc(NC(=O)C2(C)CC3c4ccccc4C2c2ccccc23)c1C (stereo not given) | 4.5 | -0.35 | -8.3 | 0.0 | 0.1 | 8.3 | 2.3%
SMILES | Calb FLC | Ins promoter up | SR-BI DiI-HDL act | beta cell repl | HTR2A ag | SR-BI DiI inh | DiI quench
O=C(O)CSc1c(-c2ccccc2)[nH]c2ccccc12 | -1.5 | 0.36 | -11.0 | -0.6 | 2.4 | 11.0 | ·
O=C(Cn1cc([N+](=O)[O-])cn1)N1CCCc2ccccc21 | -3.4 | -1.2 | 21.9 | 4.9 | -5.2 | -21.9 | ·
CC(C)CN(C(=O)COC(=O)Cc1c[nH]c2ccccc12)c1c(N)n(Cc2ccccc2)c(=O)[nH]c1=O | · | · | -2.0 | -2.1 | -0.9 | 2.0 | ·
COc1ccc(/C=C2\N=C(c3ccc(C)cc3)OC2=O)cc1 | 1.2 | · | -10.0 | -1.3 | -1.1 | 10.0 | ·
CCc1cc(=O)oc2cc3occ(C)c3cc12 | -4.7 | 0.18 | -19.2 | 0.7 | -1.2 | 19.2 | ·
O=C(Nc1ccccc1C(=O)N1CCCCC1)c1cc(F)c(F)cc1Cl | 12.2 | · | -10.9 | 1.5 | 5.9 | 10.9 | ·
Cn1c2c(c(=O)[nH]c1=O)C(c1cccc(O)c1)C1=C(N2)c2ccccc2C1=O (stereo not given) | · | -4.5 | -60.8 | · | -1.5 | 60.8 | ·
Cc1ccc(NC(=O)CN2CCc3cc4c(cc3C2)OCCCO4)cc1 | -19.6 | · | -7.0 | -1.7 | 2.6 | 7.0 | ·
Nc1nc(N)c2[nH]c(-c3ccccc3)nc2n1 | -4.9 | · | 12.7 | -0.8 | 3.2 | -12.7 | ·
COc1cccc(-c2csc(N3CCN(C(=S)Nc4ccccc4Cl)CC3)n2)c1 | 0.0 | -1.3 | -13.7 | -2.6 | 10.0 | 13.7 | ·
COc1cc(/C=C\C(=O)NCc2ccc3c(c2)cc(C)n3C)cc(OC)c1OC | -6.7 | 0.37 | -77.8 | -0.6 | 3.2 | 77.8* | -3.6%
Cc1ccc(C)c(NC(=S)N2CCC(NC(=O)c3ccccc3)CC2)c1 | -3.3 | · | 1.8 | -1.7 | -1.6 | -1.8 | ·
COc1cc(OC)cc(C(=O)N[C@H](C(=O)NC2CCCc3ccccc32)C(C)C)c1 (stereo not given in full) | · | · | -13.4 | -1.1 | -3.1 | 13.4 | ·
COc1ccc(C(=O)Nc2ccc(NC(=O)c3ccccn3)cn2)cc1 | 12.6 | · | -59.6 | -1.3 | 4.5 | 59.6 | ·
CCC(C)(C)NC(=O)C(c1ccc(C)cc1)N(Cc1cccs1)C(=O)c1ccc2c(c1)OCCO2 (stereo not given) | -14.6 | -1.08 | -76.5 | -4.5 | -5.0 | 76.5* | 6.3%
COc1ccc(CNC(=O)COc2cc3c(c4oc(=O)cc(C)c24)CCC(C)(C)O3)cc1 | -4.2 | · | -40.4 | -4.0 | -1.3 | 40.4 | ·
CCCn1c(=O)[nH]c(=O)c2c1nc(-c1ccc(OC(F)(F)C(F)C(F)(F)F)cc1)n2CCOC (stereo not given) | -2.3 | 0.65 | -75.1 | -0.5 | -10.6 | 75.1* | -1.3%

From PubChem
